Experimental data as given in ChEMBL document CHEMBL3632581, “Dimers of Melampomagnolide B Exhibit Potent Anticancer Activity against Hematological and Solid Tumor Cells” (J Med Chem, 2015).

Columns and labels:
HL-60(TB) = experiment: Cytotoxicity against human HL-60(TB) cells after 48 hrs by SRB assay; assay type: functional; conditions: HL-60, 48 h
Procedure, shortened: (§1)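 NCI-60 five-dose screen at 10−8 to 10−4 M. Cells were plated at 5,000–40,000/well in RPMI 1640 with 5% FBS and 2 mM L-glutamine, then preincubated 24 h, and time-zero plates were TCA-fixed. Compound was added from DMSO stocks and exposed 48 h at 37 °C. Cells were TCA-fixed, SRB-stained, and read at 515 nm. LC50 is the concentration halving the cell population through cell death.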

K562 = experiment: Cytotoxicity against human K562 cells after 48 hrs by SRB assay; assay type: functional; conditions: K562, 48 h; procedure, shortened: as §1
RPMI-8226 = experiment: Cytotoxicity against human RPMI8226 cells after 48 hrs by SRB assay; assay type: functional; conditions: RPMI-8226, 48 h; procedure, shortened: as §1
SR = experiment: Cytotoxicity against human SR cells after 48 hrs by SRB assay; assay type: functional
Procedure, shortened: (§2)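 NCI-60 screen: cells grown in RPMI 1640 with 5% FBS and 2 mM L-glutamine, plated at 5,000–40,000 cells/well by doubling time, and preincubated 24 h at 37 °C before drug. Drug was diluted from DMSO stock and given at five concentrations, 10−4 to 10−8 M, for 48 h. Cells fixed with cold TCA, SRB stained, OD read at 515 nm against time-zero and vehicle plates. LC50 taken as the concentration that halves cell population through cell death.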

A549 = experiment: Cytotoxicity against human A549 cells after 48 hrs by SRB assay; assay type: functional; conditions: A549, 48 h; procedure, shortened: as §1
NCI-H460 = experiment: Cytotoxicity against human NCI-H460 cells after 48 hrs by SRB assay; assay type: functional; conditions: NCI-H460, 48 h; procedure, shortened: as §1
HCT-15 = experiment: Cytotoxicity against human HCT15 cells after 48 hrs by SRB assay; assay type: functional; conditions: HCT-15, 48 h; procedure, shortened: as §1
HT-29 = experiment: Cytotoxicity against human HT-29 cells after 48 hrs by SRB assay; assay type: functional; conditions: HT-29, 48 h; procedure, shortened: as §1
SF-268 = experiment: Cytotoxicity against human SF268 cells after 48 hrs by SRB assay; assay type: functional; conditions: SF-268, 48 h; procedure, shortened: as §1
SF-539 = experiment: Cytotoxicity against human SF539 cells after 48 hrs by SRB assay; assay type: functional; conditions: SF-539, 48 h; procedure, shortened: as §1
LOX IMVI = experiment: Cytotoxicity against human LOXIMVI cells after 48 hrs by SRB assay; assay type: functional; procedure, shortened: as §1
Malme-3M = experiment: Cytotoxicity against human MALME-3M cells after 48 hrs by SRB assay; assay type: functional; procedure, shortened: as §1
M14 = experiment: Cytotoxicity against human M14 cells after 48 hrs by SRB assay; assay type: functional; conditions: M14, 48 h; procedure, shortened: as §1
SK-MEL-28 = experiment: Cytotoxicity against human SK-MEL-28 cells after 48 hrs by SRB assay; assay type: functional; conditions: SK-MEL-28, 48 h; procedure, shortened: as §1
UACC-62 = experiment: Cytotoxicity against human UACC62 cells after 48 hrs by SRB assay; assay type: functional; conditions: UACC-62, 48 h; procedure, shortened: as §2
OVCAR-3 = experiment: Cytotoxicity against human OVCAR3 cells after 48 hrs by SRB assay; assay type: functional; conditions: OVCAR-3, 48 h; procedure, shortened: as §1
OVCAR-5 = experiment: Cytotoxicity against human OVCAR5 cells after 48 hrs by SRB assay; assay type: functional; conditions: OVCAR-5, 48 h; procedure, shortened: as §1
OVCAR-8 = experiment: Cytotoxicity against human OVCAR8 cells after 48 hrs by SRB assay; assay type: functional; conditions: OVCAR-8, 48 h; procedure, shortened: as §1
CAKI-1 = experiment: Cytotoxicity against human Caki1 cells after 48 hrs by SRB assay; assay type: functional; conditions: CAKI-1, 48 h; procedure, shortened: as §1
TK-10 = experiment: Cytotoxicity against human TK10 cells after 48 hrs by SRB assay; assay type: functional; conditions: TK-10, 48 h; procedure, shortened: as §2
DU-145 = experiment: Cytotoxicity against human DU145 cells after 48 hrs by SRB assay; assay type: functional; conditions: DU-145, 48 h; procedure, shortened: as §1
MCF7 = experiment: Cytotoxicity against human MCF7 cells after 48 hrs by SRB assay; assay type: functional; conditions: MCF7, 48 h
Procedure, shortened: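 NCI-60 screen: cells in RPMI 1640 with 5% FBS and 2 mM L-glutamine, preincubated 24 h at 37 °C. Compound was then added for 48 h at five concentrations (10−4 to 10−8 M). Cells were fixed with cold TCA and stained with 0.4% SRB in 1% acetic acid, and OD read at 515 nm. GI50 is the concentration halving net protein increase versus control.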

[1] = Cytotoxicity against human Hs 578T cells after 48 hrs by SRB assay; assay type: functional; procedure, shortened: as §1
BT-549 = experiment: Cytotoxicity against human BT549 cells after 48 hrs by SRB assay; assay type: functional; conditions: BT-549, 48 h; procedure, shortened: as §1
[2] = Antileukemic activity against human M9-ENL1 cells after 24 hrs by annexin V/7-AAD staining-based flow cytometric analysis; assay type: functional, cell-based
Procedure, shortened: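 M9-ENL1 cells in alpha-MEM with 5% human plasma, 20% FBS, SCF, IL-3, IL-7 and FLT3. Drug came from a DMSO stock diluted in PBS (≤0.5% DMSO final), for 24 h over 0.5-10 μM. Cells negative for both annexin V and 7-AAD were taken as non-apoptotic and normalized to vehicle. EC50 read from dose-response curves, triplicate.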

[3] = Antileukemic activity against human AML01 cells after 24 hrs by annexin V/7-AAD staining-based flow cytometric analysis; assay type: functional, cell-based
Procedure, shortened: (§3)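 Primary AML specimens from consenting donors, isolated by Ficoll-Paque gradient and sometimes cryopreserved. Cells were held 1 h in serum-free IMDM with 20% BIT 9500, LDL and β-mercaptoethanol before drug (DMSO stock diluted in PBS, ≤0.5% DMSO final). Exposure was 24 h over 0.5-10 μM. Annexin V/7-AAD double-negative cells, normalized to vehicle, gave the EC50. Run in triplicate.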

[4] = Antileukemic activity against human AML04 cells after 24 hrs by annexin V/7-AAD staining-based flow cytometric analysis; assay type: functional, cell-based; procedure, shortened: as §3
[5] = Antileukemic activity against human AML05 cells after 24 hrs by annexin V/7-AAD staining-based flow cytometric analysis; assay type: functional, cell-based; procedure, shortened: as §3
[6] = Cytotoxicity against hematopoietic progenitor cells isolated from human umbilical cord blood by annexin V staining-based flow cytometric analysis; assay type: cell-based
Procedure, shortened: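 Cord-blood mononuclear cells from Ficoll-Paque were plated in serum-free medium, with drug from a DMSO stock (≤0.5% DMSO final). Cells were stained for CD34, CD45 and annexin V. The non-apoptotic fraction (annexin V-negative within the CD34+CD45dim compartment) was normalized to vehicle, and EC50 was fitted where possible. Triplicate.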

[7] = read-out: LC50 (the source's name)

C=C1C(=O)O[C@H]2[C@H]1CC/C(COC(=O)NCCCCCCCCNC(=O)OC/C1=C/CC[C@@]3(C)O[C@H]3[C@H]3OC(=O)C(=C)[C@@H]3CC1)=C\CC[C@@]1(C)O[C@@H]21
GI50 (HL-60(TB)): 260 nM | CC50 (HL-60(TB); [7]): > 100 µM | GI50 (K562): 340 nM | CC50 (K562; [7]): > 100 µM | GI50 (RPMI-8226): 250 nM | CC50 (RPMI-8226; [7]): > 100 µM | GI50 (SR): 310 nM | CC50 (SR; [7]): > 100 µM | GI50 (A549): 1700 nM | CC50 (A549; [7]): 7.26 µM | GI50 (NCI-H460): 1750 nM | CC50 (NCI-H460; [7]): 9.02 µM | GI50 (HCT-15): 340 nM | CC50 (HCT-15; [7]): 4.18 µM | GI50 (HT-29): 220 nM | CC50 (HT-29; [7]): 2270 nM | GI50 (SF-268): 990 nM | CC50 (SF-268; [7]): 7.24 µM | GI50 (SF-539): 230 nM | CC50 (SF-539; [7]): 2260 nM | GI50 (LOX IMVI): 170 nM | CC50 (LOX IMVI; [7]): 760 nM | GI50 (Malme-3M): 190 nM | CC50 (Malme-3M; [7]): 920 nM | GI50 (M14): 270 nM | CC50 (M14; [7]): 4.53 µM | GI50 (SK-MEL-28): 200 nM | CC50 (SK-MEL-28; [7]): 2120 nM | GI50 (UACC-62): 190 nM | CC50 (UACC-62; [7]): 1720 nM | GI50 (OVCAR-3): 330 nM | CC50 (OVCAR-3; [7]): 3.32 µM | GI50 (OVCAR-5): 260 nM | CC50 (OVCAR-5; [7]): 4.04 µM | GI50 (OVCAR-8): 320 nM | CC50 (OVCAR-8; [7]): 6.77 µM | GI50 (CAKI-1): 650 nM | CC50 (CAKI-1; [7]): 4.79 µM | GI50 (TK-10): 280 nM | CC50 (TK-10; [7]): 2950 nM | GI50 (DU-145): 1100 nM | LC50 (concentration killing half the cells) (DU-145): 4.81 µM | GI50 (MCF7): 220 nM | CC50 (MCF7; [7]): 4.3 µM | GI50 [1]: 1170 nM | CC50 [1, 7]: > 100 µM | GI50 (BT-549): 250 nM | LC50 (BT-549): 3.57 µM | EC50 [2]: 2000 nM | EC50 [3]: 2600 nM | EC50 [4]: 3.7 µM | EC50 [5]: 2300 nM | EC50 [6]: > 10 µM
